Among the data in ChEMBL document CHEMBL4316598, “Synthesis, antiproliferative and apoptosis induction potential activities of novel bis(indolyl)hydrazide-hydrazone derivatives” (Bioorg Med Chem, 2019) are IC50 and Activity values, retold here.

One experiment has as its system A549. Description: Cytotoxicity against human A549 cells assessed as reduction in cell viability after 4 hrs by MTT assay. It is filed as functional, cell-based. Summed up: (§1)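 MTT: 10,000–20,000 cells/well attached for 16 h, then washed twice with serum-free RPMI. Treated with 1–200 µM for 4 h, 3 parallel runs per concentration. MTT added for 2 h; medium partly removed and isopropanol added. A590 read. Viability = (A treated − A doxorubicin)/(A medium − A doxorubicin)×100. Mean of three experiments, triplicate wells each.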

The subject of another experiment is HEK293. Description: Cytotoxicity against HEK293 cells assessed as reduction in cell viability after 4 hrs by MTT assay. It is filed as cell-based, Homo sapiens. The method, boiled down:
as §1

Experiment [1] relates to MCF7. Nature of the experiment: Cytotoxicity against human MCF7 cells assessed as reduction in cell viability after 4 hrs by MTT assay. Type of experiment: functional, cell-based. The method, boiled down: as §1
The test system of experiment [2] is HeLa. Nature of the experiment: Cytotoxicity against human HeLa cells assessed as reduction in cell viability after 4 hrs by MTT assay. It is filed as functional, cell-based. Summed up:
as §1
(Tetrazolium assays rely on reduction of a dye to a coloured formazan, in cell work by metabolically active cells.)

A further experiment has as its system MDA-MB-231. Description: Cytotoxicity against human MDA-MB-231 cells assessed as reduction in cell viability after 4 hrs by MTT assay. It is filed as functional, cell-based. To be noted: MDA-MB-231, 4 h. The method, boiled down: as §1
Experiment [3] relates to HeLa. Description: Induction of caspase-dependent apoptosis in human HeLa cells assessed as activation of caspase-3 at 3 uM after 24 hrs by Western blot analysis. Type of experiment: functional, cell-based. The method, boiled down: (§2)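 Cleaved caspase-3 immunoblot. Cells were exposed at 1, 3 and 5 µM for 24 h at 37 °C, with paclitaxel 3 µM as positive control. Lysis was in ice-cold Triton X-100 buffer, and protein was measured by BCA. Lysates were separated by electrophoresis, transferred to nitrocellulose and blocked in milk. Primary antibody was applied overnight at 4 °C and secondary for 1 h at 28 °C. Detection was by enhanced chemiluminescence.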
(In general: Immunoblotting shows a protein as a band on a membrane.)

Experiment [4] has as its system MCF7. Nature of the experiment: Induction of caspase-dependent apoptosis in human MCF7 cells assessed as activation of caspase-3 at 3 uM after 24 hrs by Western blot analysis. It is filed as functional, cell-based. The method, boiled down: as §2
A short description of experiment [5]: Cytotoxicity against human SW680 cells assessed as reduction in cell viability after 4 hrs by MTT assay. Type of experiment: functional, cell-based.
The next experiment concerns SCC-25. Description: Cytotoxicity against human SCC25 cells assessed as reduction in cell viability after 4 hrs by MTT assay. Type of experiment: functional, cell-based. The settings on record: SCC-25, 4 h.
A further experiment deals with FaDu. Nature of the experiment: Cytotoxicity against human FADU cells assessed as reduction in cell viability after 4 hrs by MTT assay. It is filed as functional, cell-based.
For a further experiment, the system named is Detroit 562. Description: Cytotoxicity against human Detroit 562 cells assessed as reduction in cell viability after 4 hrs by MTT assay. Type of experiment: functional, cell-based. To be noted: Detroit 562, 4 h.
In a further experiment the test system is DU-145. Nature of the experiment: Antiproliferative activity against human DU145 cells by MTS assay. It is filed as functional, cell-based.
Setting [6] is: Homo sapiens, A549, 4 h, read-out: IC50.
The mark [7] stands for this setting: Homo sapiens, HeLa, 4 h, read-out: IC50.
The mark [8] stands for this setting: Homo sapiens, MCF7, 4 h, read-out: IC50.

SMILES strings stand for the structures. Values after ≈ are worked out from the molar mass of the structure shown. Active and inactive are the calls of the source. The calls are words filed in the database; no cut-off is given here. A value given as a limit tells only on which side of the number the result lay.

By IC50 is commonly meant the midpoint of a concentration-inhibition curve. Regarding `COc1ccc2[nH]cc(/C=N\NC(=O)c3cn(C)c4ccc(Br)cc34)c2c1`, the IC50 is 12.8 µM in the experiment on A549 (setting [6]); “Non-Toxic” with HEK293 (hek293); “Not Active” in the experiment on MCF7 [1] (mcf7); 14.2 µM in the experiment on HeLa [2] (setting [7]); 22.7 µM with MDA-MB-231.
With `Cn1cc(C(=O)N/N=C\c2c[nH]c3ccccc23)c2cc(Br)ccc21`, the IC50 result in the experiment with A549 (a549) is “Not Active”; with HEK293 (hek293), “Non-Toxic”; in the experiment with MCF7 [1] (mcf7), “Not Active”; in the experiment with HeLa [2] (hela), “Not Active”; with MDA-MB-231, 14.2 µM.
With `CC(=O)O[C@H]1C(=O)[C@@]2(C)[C@H]([C@H](OC(=O)c3ccccc3)[C@]3(O)C[C@H](OC(=O)[C@H](O)[C@@H](NC(=O)c4ccccc4)c4ccccc4)C(C)=C1C3(C)C)[C@]1(OC(C)=O)CO[C@@H]1C[C@@H]2O`, the result in the experiment with HeLa [3] and in the experiment with MCF7 [4] was Active.
For the compound `COc1cccc2c1C(=O)c1c(O)c3c(c(O)c1C2=O)C[C@@](O)(C(=O)CO)C[C@@H]3O[C@H]1C[C@H](N)[C@H](O)[C@H](C)O1` [DOXORUBICIN], the 50% inhibitory concentration (IC50) in the experiment on A549 (setting [6]) was 0.89 to 2.11 µM; with HEK293 (Homo sapiens, HEK293, 4 h, read-out: IC50), greater than 200 µM; in experiment [5], 1.2 µM; in the experiment with SCC-25, 2.24 µM; with FaDu it was 0.68 µM; in the experiment on MCF7 [1] (setting [8]), 0.23 to 0.98 µM. The concentration for half-maximal inhibition (IC50) in the experiment with HeLa [2] (setting [7]) was 0.36 to 1.09 µM; in the experiment with MDA-MB-231, 3.1 µM; in the experiment with Detroit 562, 1.26 µM.
With `Cn1cc(/C=N\NC(=O)c2cn(C)c3ccccc23)c2ccccc21`, the IC50 in the experiment with A549 (setting [6]) is 19 µM; in the experiment with HEK293 (hek293), “Non-Toxic”; in the experiment on MCF7 [1] (setting [8]), 31.3 µM; in the experiment with HeLa [2] (hela), “Not Active”; in the experiment on MDA-MB-231, 18.9 µM.
`O=C(N/C=C/c1c[nH]c2ccccc12)C(=O)c1c[nH]c2ccccc12`: in the experiment with DU-145, it took 7.6 mg/L (≈ 23.1 µM) to reach half-maximal inhibition (IC50).
